Changes are numbered by the printed parent chain. Where a name gives a salt, the structure may show the parent alone. Read-outs that look alike come from different tables or passages of the source. Each block holds one compound with its values, some of them ahead of it.
How the values were obtained:
human GMPK = biological target: T1, human GMPK (Homo sapiens, UniProt Q16774); experiment: NMR chemical shift perturbation titration; type: binding
T1 sequence (Q16774 1-197): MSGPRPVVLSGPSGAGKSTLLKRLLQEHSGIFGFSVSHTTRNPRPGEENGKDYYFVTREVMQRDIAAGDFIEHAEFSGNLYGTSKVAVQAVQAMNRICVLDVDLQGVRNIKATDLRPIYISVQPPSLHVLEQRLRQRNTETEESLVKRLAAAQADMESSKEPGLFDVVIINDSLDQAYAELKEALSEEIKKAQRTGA
Outline: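 15N-GMPK was expressed in M9 medium with 0.5 mM IPTG at 16 °C for 20 h, then diluted to 50–100 μM in 20 mM HEPES, 150 mM NaCl, pH 7.5, 10% D2O. 1H-15N HSQC at 298 K, 700 MHz with cryoprobe. Assignments transferred from BMRB 27151; overlapped peaks excluded. Chemical shift perturbations globally fitted to a one-site model with Kd shared across residues.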

GMPK-ADP mixture = biological target: T2, GMPK-ADP mixture (Homo sapiens, UniProt Q16774); experiment: ITC of GMP into GMPK-ADP mixture; settings: GMP binding after incubation of ADP
T2 sequence (Q16774 1-197): T1 sequence (Q16774 1-197)
Outline: (§1)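 GMP titrated into a preformed nucleotide–enzyme mixture by ITC at 25 °C. Cell held 50 μM recombinant human GMPK premixed with 0.5 mM ADP or ATPγS. Syringe held 2 or 2.5 mM GMP. One 1 μL injection, then 19 × 2 μL. Fitted Kd reported.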

GMPK-ATPγS mixture = biological target: T3, GMPK-ATPγS mixture (Homo sapiens, UniProt Q16774); experiment: ITC of GMP into GMPK-ATPγS mixture; settings: GMP binding after prior incubation of ATPγS
T3 sequence (Q16774 1-197): T1 sequence (Q16774 1-197)
Outline: as §1

GMPK R148A mutant = biological target: T4, GMPK R148A mutant (Homo sapiens, UniProt Q16774, R148A); experiment: ITC binding, GMPK R148A; settings: R148A vs wild type
T4 sequence (Q16774 1-197 R148A): T1 sequence (Q16774 1-197) with R148A
Outline: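 Mutant made by homologous recombination and Sanger-verified, then expressed in E. coli Rosetta (DE3). Purified by Ni column, ULP1 cleavage of the SUMO tag and SEC (20 mM HEPES, 150 mM NaCl, pH 7.5). ITC at 25 °C with 50 μM protein in the cell and 1.25 or 2.5 mM GMP in the syringe. Injections: 1 μL, then 19 × 2 μL.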

human GMPK wild type [1] = biological target: T5, human GMPK wild type (Homo sapiens, UniProt Q16774); experiment: ITC binding of nucleotides to wild-type GMPK
T5 sequence (Q16774 1-197): T1 sequence (Q16774 1-197)
Outline: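 ITC at 25 °C with recombinant human GMPK: SUMO-tagged, expressed in E. coli Rosetta (DE3), Ni-purified, tag cut with ULP1, then SEC. Both partners were in 20 mM HEPES pH 7.5 with 150 mM KCl. Cell held 50 μM GMPK; syringe held 1 mM GMP. One 1 μL injection was followed by 19 × 2 μL injections. Triplicate experiments.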

human GMPK wild type [2] = biological target: T5, human GMPK wild type; experiment: NADH-dependent enzyme activity assay, wild-type GMPK; type: biochemical

- Kd (human GMPK): 30 µM
Compound: Nc1ncnc2c1ncn2[C@@H]1O[C@H](CO[P@](=O)(O)O[P@](=O)(O)O[P@@](=O)(O)S)[C@@H](O)[C@H]1O [ATPγS, reference compound]

- Kd (GMPK-ADP mixture): 60 µM
- Kd (GMPK-ATPγS mixture): 170 µM
- Kd (human GMPK wild type [1]; GMP binding to GMPK without prior incubation): 32 µM
- Kd (human GMPK wild type [1]; read-out: Mean Kd, GMP into GMPK, 150 mM KCl, triplicate experiments): 7.1 µM
Compound: Nc1nc2c(ncn2[C@@H]2O[C@H](COP(=O)(O)O)[C@@H](O)[C@H]2O)c(=O)[nH]1 [GMP]
- weakening of GMP binding by R148A mutagenesis (GMPK R148A mutant): 1.7 fold

- decrease of kcat at 150 mM relative to 10 mM (human GMPK wild type [2]; 150 mM vs 10 mM potassium ions): 1.5 fold
- K+ concentration at which the initial reaction rate reached its maximum (human GMPK wild type [2]; saturating substrate conditions): about 7.5 mM
Compound: [Cl-].[K+] [KCl, potassium chloride]

- mode of inhibition (human GMPK wild type [2]; Michaelis-Menten curves for ATP under 1, 5 and 10 mM SO4 2-): competitive inhibitor of ATP
- Kd (human GMPK; read-out: Kd from NMR titration, binding to the p-loop region of GMPK): 5600 µM
Compound: O=S(=O)(O)O [sulfate ions, sulfate ion]

From publication PMC12297293 (Nature Communications, 2025)
